Drawing on ChEMBL document CHEMBL1153743, “Pyrrolidinones from the ascomycete fungus Albonectria rigidiuscula” (J Nat Prod, 2009), this text covers IC50 and Activity for five compounds.

What all share (assay type): functional, cell-based
Assay [1] concerns HeLa. The assay can be described thus: Cytotoxicity against human HeLa cells after 48 hrs by MTT assay. In short, it runs like this: (§1)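 HeLa cells seeded at 10^4 per well and left to attach overnight. Cells were exposed for 4 h at 37 °C and 5% CO2 to serial dilutions or a single 120 µM level, made from 10 mg/mL DMSO stocks, or to 0.2% DMSO medium. They then grew 48 h in fresh DMEM. MTT (0.5 mg/mL) was added for 3 h in the dark, formazan was dissolved in DMSO, and A540 was read. Run in triplicate; IC50 reported.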
Background: Tetrazolium assays rely on reduction of a dye to a coloured formazan, in cell work by metabolically active cells.

The test system of assay [2] is MCF7. Nature of the assay: Cytotoxicity against human MCF7 cells after 48 hrs by MTT assay. The following applies: MCF7, 48 h.
The subject of assay [3] is HeLa. Nature of the assay: Cytotoxicity against human HeLa cells at 120 uM after 48 hrs by MTT assay. In short, it runs like this: as §1
Assay [4] deals with MCF7. The assay can be described thus: Cytotoxicity against human MCF7 cells at 120 uM after 48 hrs by MTT assay.

pIC50: −log10 of the molar value. The source made the active and inactive calls. No cut-off for these calls is given here.

For orientation: pIC50 means the IC50 on a negative log10 scale, so that one unit is a factor of ten. In turn, `O=c1[nH]cc(F)c(=O)[nH]1` [FLUOROURACIL] had a pIC50 with HeLa [1] of 5.00.

As to `CN1C(=O)[C@@](C)(O)[C@@H](O)[C@@H]1Cc1ccc2c(c1)CC(C(C)(C)O)O2` (stereo partly drawn), the pIC50 in the assay on MCF7 [2] and in the assay on HeLa [1] was below 3.92 each time. The result in the assay on HeLa [3] and in the assay with MCF7 [4] was inactive.

`CN1C(=O)[C@@](C)(O)C(=O)[C@@H]1Cc1ccc(O)cc1`: the results for the pIC50 in the assay on MCF7 [2] and with HeLa [1] were 4.00 and 4.32, respectively.

For the compound `CN1C(=O)[C@@](C)(O)C(=O)[C@@H]1Cc1ccc2c(c1)CC(C(C)(C)O)O2` (stereo partly drawn), the pIC50 in the assay on MCF7 [2] and in the assay on HeLa [1] was below 3.92 throughout. For the same compound, the result in the assay with HeLa [3] and with MCF7 [4] was inactive.

Turning to `CN1C(=O)[C@@](C)(O)[C@@H](O)[C@@H]1Cc1ccc(O)cc1`, the pIC50 in the assay with MCF7 [2] and in the assay on HeLa [1] was 4.02 throughout.
